Data reported in publication PMC11986672 (RSC Medicinal Chemistry, 2025).
Counter-ions that a name gives are not always drawn. Like-named read-outs stand apart in the source and are kept apart here.

Legend:
[1] = tested on: human endometrial cancer (HEC1A) cells; experiment: MTT cytotoxicity assay, HEC1A; assay type: cell-based; conditions: for IC50: 48 h; for Selectivity ratio: IC50 MAD11 divided by IC50 HEC1A; for times more potent than BH10: HEC1A IC50 compared with BH10
Outline: (§1)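 HEC1A (5000/well) and MAD11 (2500/well) cells were seeded and held overnight at 37 °C. Test compound was reconstituted in DMSO and serially diluted in medium to final 160, 80, 40, 20, 10, 5, 2.5 and 1.25 μM, in triplicate, with matched DMSO in all wells. After 48 h, MTT was added for 3 h, formazan solubilised (4 mM HCl, 0.1% NP-40, isopropanol) and absorbance read at 590/620 nm. IC50 was taken against vehicle controls; selectivity = MAD11 IC50 / HEC1A IC50.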

[2] = tested on: noncancerous human endometrial stromal (MAD11) cells; experiment: MTT cytotoxicity assay, MAD11; assay type: cell-based; conditions: MAD11, 48 h, read-out: MAD11 IC50
Outline: as §1

[3] = Homo sapiens, HEC-1-A, read-out: HEC1A IC50, MTT cell viability, 48 h, n = 3 biological repeats
[4] = read-out: HEC1A IC50, MTT cell viability, n = 3 biological repeats

Structure (SMILES)	IC50 ([1]; Homo sapiens, HEC-1-A, read-out: HEC1A IC50) [µM]	Selectivity ratio [1]	IC50 [2] [µM]	IC50 [1, 3] [µM]	IC50 [1, 4] [µM]	times more potent than BH10 [1] [times]
O=C1C(Cl)=C(NCCCl)C(=O)c2ccccc21 [Compound 16, 2-Chloro-3-((2-chloroethyl)amino)-[1,4]-naphthoquinone]	5.65	2.14	12.1			
CCC(=O)NC1=C(NCCCN2CCCCC2)C(=O)c2ccccc2C1=O [Compound 40, N-(1,4-Dioxo-3-((3-(piperidin-1-yl)propyl)amino)-1,4-dihydronaphthalen-2-yl)propionamide]		2.70	38.2	14	14.1	
CCCCNC1=C(Cl)C(=O)c2ccccc2C1=O [Compound 23, 2-(Butylamino)-3-chloro-[1,4]-naphthoquinone]		>1.25	> 40	32		
Cc1nc2c(n1CCN1CCOCC1)C(=O)c1ccccc1C2=O [Compound 48, 2-Methyl-1-(2-morpholinoethyl)-1H-naphtho[2,3-d]imidazole-4,9-dione]			> 40	> 40		
O=C1C(Br)=C(NCCCN2CCOCC2)C(=O)c2ccccc21 [Compound 9, 2-Bromo-3-((3-morpholinopropyl)amino)-[1,4]-naphthoquinone]		2.90	12.1	4.16		
CC1=C(NCCN2CCOCC2)C(=O)c2ccccc2C1=O [Compound 11, 2-Methyl-3-((2-(4-morpholinyl)ethyl)amino)-[1,4]-naphthoquinone]			> 40	> 40		
CN(C)CCNC1=C(Cl)C(=O)c2ccccc2C1=O [Compound 12, 2-Chloro-3-((2-(dimethylamino)ethyl)amino)-[1,4]-naphthoquinone]		1.83	2.87	1.57		
CCOC(=O)CNC1=C(Cl)C(=O)c2ccccc2C1=O [Compound 25, Ethyl (3-chloro-1,4-dioxo-1,4-dihydronaphthalen-2-yl)glycinate]		1.00	20.1	20		
CCCc1nc2c(n1CCCN1CCCCC1)C(=O)c1ccccc1C2=O [Compound 46, 1-(3-(Piperidin-1-yl)propyl)-2-propyl-1H-naphtho[2,3-d]imidazole-4,9-dione]			> 40	19		
CC(=O)NC1=C(NCCCN2CCCCC2)C(=O)c2ccccc2C1=O [Compound 39, N-(1,4-Dioxo-3-((3-(piperidin-1-yl)propyl)amino)-1,4-dihydronaphthalen-2-yl)acetamide]			> 40	26	26	
O=C1C=C(NCCCN2CCOCC2)C(=O)c2ccccc21 [Compound 6, 2-((3-Morpholinopropyl)amino)-[1,4]-naphthoquinone]			> 40	> 40		
C#CCNC1=C(Cl)C(=O)c2ccccc2C1=O [Compound 24, 2-Chloro-3-(prop-2-yn-1-ylamino)naphthalene-1,4-dione]		1.02	22.4	21.9		
O=C1C(Br)=C(NCCN2CCOCC2)C(=O)c2ccccc21 [Compound 8, 2-Bromo-3-((2-(4-morpholinyl)ethyl)amino)-[1,4]-naphthoquinone]		2.15	20.5	9.55		
COC(=O)[C@H](Cc1c[nH]c2ccccc12)NC1=C(Cl)C(=O)c2ccccc2C1=O [Compound 26, Methyl (3-chloro-1,4-dioxo-1,4-dihydronaphthalen-2-yl)-L-tryptophanate]			> 40	> 40		
O=C1C(Cl)=C(NCc2cn(-c3ccccc3)nn2)C(=O)c2ccccc21 [Compound 31, 2-Chloro-3-(((1-phenyl-1H-1,2,3-triazol-4-yl)methyl)amino)naphthalene-1,4-dione]		1.74	34	19.5		
CCOC(=O)c1ccc(-n2cc(CNC3=C(Cl)C(=O)c4ccccc4C3=O)nn2)cc1 [Compound 33, Ethyl 4-(4-(((3-chloro-1,4-dioxo-1,4-dihydronaphthalen-2-yl)amino)methyl)-1H-1,2,3-triazol-1-yl)benzoate]		1.92	21.3	11.1		
O=C1C(Cl)=C(NCCCN2CCOCC2)C(=O)c2ccccc21 [Compound 20, 2-Chloro-3-((3-morpholinopropyl)amino)naphthalene-1,4-dione]		3.42	21.9	6.41		
CCCCC(=O)NC1=C(NCCCN2CCCCC2)C(=O)c2ccccc2C1=O [Compound 42, N-(1,4-Dioxo-3-((3-(piperidin-1-yl)propyl)amino)-1,4-dihydronaphthalen-2-yl)pentanamide]			> 40	15		
CC(=O)NC1=C(NCCN2CCOCC2)C(=O)c2ccccc2C1=O [Compound 43, N-(3-((2-Morpholinoethyl)amino)-1,4-dioxo-1,4-dihydronaphthalen-2-yl)acetamide]			> 40	> 40		
COC(=O)[C@H](Cc1ccccc1)NC1=C(Cl)C(=O)c2ccccc2C1=O [Compound 27, Methyl (3-chloro-1,4-dioxo-1,4-dihydronaphthalen-2-yl)-L-phenylalaninate]			> 40	> 40		
CCCC(=O)NC1=C(NCCCN2CCCCC2)C(=O)c2ccccc2C1=O [Compound 41, N-(1,4-Dioxo-3-((3-(piperidin-1-yl)propyl)amino)-1,4-dihydronaphthalen-2-yl)butyramide]			> 40	15		
O=C1C(Cl)=C(NCCN2CCNCC2)C(=O)c2ccccc21 [Compound 29, 2-Chloro-3-((2-(1-piperazinyl)ethyl)amino)-[1,4]-naphthoquinone salt]		2.45	11.5	4.68		2.2
O=C1C=C(NCCCN2CCCCC2)C(=O)c2ccccc21 [Compound 7, 2-((3-(Piperidin-1-yl)propyl)amino)-[1,4]-naphthoquinone]		>2.32	> 40	17.2		
O=C1C(Br)=C(NCCCN2CCCCC2)C(=O)c2ccccc21 [Compound 10, 2-Bromo-3-((3-(piperidin-1-yl)propyl)amino)-[1,4]-naphthoquinone]		2.64	3.27	1.24		
O=C1C(Cl)=C(NCCN2CCCC2)C(=O)c2ccccc21 [Compound 13, 2-Chloro-3-((2-(1-pyrrolidinyl)ethyl)amino)-[1,4]-naphthoquinone]		1.84	2.38	1.29		~8
O=C1C(Cl)=C(NCCN2CCCCCC2)C(=O)c2ccccc21 [Compound 15, 2-((2-(Azepan-1-yl)ethyl)amino)-3-chloro-[1,4]-naphthoquinone]		1.84	2.38	1.29		~8
CCCCc1nc2c(n1CCCN1CCCCC1)C(=O)c1ccccc1C2=O [Compound 47, 2-Butyl-1-(3-(piperidin-1-yl)propyl)-1H-naphtho[2,3-d]imidazole-4,9-dione]		1.80	24	14		
